Results from ChEMBL document CHEMBL4028864 (J Med Chem, 2017).

Assay: AUC (0 to infinity) in Wistar rat at 5 mg/kg, po administered via gavage by LC-MS/MS analysis
Assay type: ADME, organism-based
Parameters: dose 5 mg/kg, time infinity, route oral
Settings: in vivo
How it was run: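 Wistar rats given a single 5 mg/kg oral dose. Plasma concentration–time profiles were plotted as mean ± SEM and sampled through 24 h postdose.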

AUC(0-inf): 0.0123 µg·h/mL
SMILES: O=C(CCCCCCn1cc(-c2ncnc3[nH]ccc23)cn1)NO
